The text below walks through data of ChEMBL document CHEMBL1828562, “Aryl H-phosphonates 17: (N-aryl)phosphoramidates of pyrimidine nucleoside analogues and their synthesis, selected properties, and anti-HIV activity” (J Med Chem, 2011).

Data set [1] is described as follows: Cytotoxicity against human CEM-T4 cells assessed as cell viability at 200 uM after 7 days by MTT assay. Particulars: cem-t4, 168 h. The data set is classed as cell-based. The essentials: (§1)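 CEM-T4 cells cultured at 37 °C, 5% CO2 in RPMI/10% FCS containing compound, with neat medium as control. After 7 days, MTT (5 mg/mL solution) added for 3 h at 37 °C. Cells centrifuged, supernatant removed, formazan dissolved in DMSO and read at 560 nm. CC50 and CC90 determined on mock-infected cells.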
Background: Tetrazolium dyes change colour on reduction, which living cells bring about.

Data set [2] relates to Human immunodeficiency virus 1. As to the kind of experiment: Antiviral activity against HIV1 infected in human CEM-T4 cells assessed as reduction in viral protein p24 production preincubated for 24 hrs measured after 8 days by MTT assay. The data set is classed as functional, organism-based. As to conditions: Human immunodeficiency virus 1, CEM-T4. The essentials:
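CEM-T4 cells, 20000 per well in 200 μL, preincubated 24 h at 37 °C, 5% CO2 in RPMI/10% FCS containing compound at 0,001–20 μM. Cells then inoculated with a known amount of HIV. Viral p24 read after 8 days by the MTT method. Triplicate cultures per concentration.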

Data set [3] in a line: Selectivity index, ratio of CC50 for human CEM-T4 cells to EC50 for HIV1 infected human CEM-T4 cells. As to conditions: read-out: Ratio CC50/EC50. The data set is classed as toxicity, cell-based. The essentials: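 Selectivity index calculated as CC50/EC50, both measured in CEM-T4 cells, and rounded.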
Data set [4] in a line: Chemical stability of the compound in RPMI cell culture media assessed as half life at 2 mM. It is filed as physicochemical. The essentials:
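Compound at 2 mM incubated in RPMI/FBS 9:1 (v/v) at 37 °C. Decomposition followed by HPLC on a C18 column. Half-life calculated from the degradation course.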

In data set [5] the target is Human immunodeficiency virus type 1 reverse transcriptase (Human immunodeficiency virus 1) (UniProt Q72547). Put plainly: Inhibition of HIV1 recombinant reverse transcriptase at <= 3 uM preincubated for 5 mins measured after 1 hr by electrophoresis analysis. The essentials: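 Recombinant HIV-1 RT preincubated 5 min at 45 °C with compound in 50 mM Tris-HCl pH 8.3, 75 mM KCl, 3 mM MgCl2, 10 mM DTT. Started with dNTPs (50 μM final) and run 60 min at 45 °C. Products resolved on 12% denaturing PAGE and imaged by autoradiography. Fully extended product quantified.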

Data set [6] deals with Human immunodeficiency virus 1. As to the kind of experiment: Antiviral activity against HIV1 infected in human CEM/TK- cells assessed as inhibition of virus-induced cytopathogenicity. It is filed as functional, organism-based. (Damage to the host cells serves as the signal in cytopathic effect assays.)
Data set [7] deals with Human immunodeficiency virus 1. Put plainly: Antiviral activity against HIV1 infected in human CEM/TK+ cells assessed as inhibition of virus-induced cytopathogenicity. The data set is classed as functional, organism-based.
A short description of data set [8]: Chemical stability of the compound in RPMI cell culture media assessed as compound decomposition by HPLC analysis in presence of human MT4 cells. The data set is classed as ADME, cell-based. The essentials:
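Compound incubated at 37 °C in RPMI cell culture medium in the presence of MT-4 cells. Degradation rate and decomposition products followed by HPLC on a C18 column.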

Data set [9] can be described thus: Cytotoxicity against human CEM-T4 cells assessed as cell viability after 7 days by MTT assay. The data set is classed as cell-based. The essentials: as §1
Data set [10] in a line: Dissociation constant, pKa of the compound in aqueous solution. It is filed as physicochemical.
Data set [11] in a line: Cytotoxicity against human CEM-T4 cells assessed as cell viability at 50 uM after 7 days by MTT assay. It is filed as cell-based. As to conditions: cem-t4, 168 h. The essentials: as §1
Data set [12] can be described thus: Cytotoxicity against human CEM-T4 cells assessed as cell viability at 30 uM after 7 days by MTT assay. As to conditions: cem-t4, 168 h. The data set is classed as cell-based. The essentials: as §1

Calls of active or inactive are those of the source. No cut-off for these calls is given here.

In general, EC50 refers to the midpoint of the concentration-response curve. For orientation: EC90 means the concentration at which the effect reaches the 90% level. As to `Nc1ccccn1` [2-AMINOPYRIDINE], in data set [1], the Activity result is “Non-toxic”. Further, in data set [2], the EC50 is more than 20 µM and the EC90 is more than 20 µM. For the same compound, the selectivity ratio in data set [3] was less than 10.

What is called half-life is how long it takes for the measured level to halve. Take `Cc1cn([C@H]2C[C@H](N=[N+]=[N-])[C@@H](COP(=O)(O)Nc3cccnc3)O2)c(=O)[nH]c1=O`: the half-life at 2000 µM in [4] was 73.3 h. In addition, in data set [1], the Activity entry is “Non-toxic”. Also, in [2], the EC50 was 0.0023 µM. Further, in data set [2], the EC90 was 0.009 µM. The selectivity ratio in data set [3] was more than 87000. Also, the inhibition result in data set [5] and in data set [6] was “inactive” in each case. Further, the inhibition result in data set [7] was “Active”. The Stability entry in data set [8] is given as “Stable”.

For orientation: CC50 means the concentration at which the toxic effect on the cells reaches its halfway point. On to `CCN(CC)CC.Cc1cn([C@H]2C[C@H](N=[N+]=[N-])[C@@H](COP(=O)(O)Nc3ccc(Cl)cc3)O2)c(=O)[nH]c1=O`, for which the half-life at 2000 µM in [4] is more than 120 h. Besides, in [9], the CC50 at 168 h was 290 µM and the CC90 at 168 h stood at 360 µM. In data set [2], the 50% effective concentration (EC50) amounted to 0.02 µM and the EC90 was determined as 0.1 µM. Besides, the selectivity ratio in data set [3] worked out at 14500. Moreover, the inhibition result in data set [6] is “inactive”.

A word on the pKa: it is the negative logarithm of the acid dissociation constant. The low end stands for a stronger acid or weaker base, the high end for a weaker acid or stronger base. In [10], `Nc1cccnc1` had a pKa of 6.03. Besides, the Activity result in [1] was “Non-toxic”. In data set [2], the EC50 is more than 20 µM and the EC90 was more than 20 µM. The selectivity ratio in data set [3] is less than 10.

Consider `Cc1cn([C@H]2C[C@H](N=[N+]=[N-])[C@@H](COP(=O)(O)O)O2)c(=O)[nH]c1=O` [AZIDOTHYMIDINE MONOPHOSPHATE], for which, in data set [4], the half-life at 2000 µM is 3.6 h. In data set [9], the CC50 at 168 h was found to be 100 µM. In addition, the EC50 in data set [2] turned out to be 0.01 µM. Further, the selectivity ratio in data set [3] worked out at 10000.

`O=c1ccn([C@H]2CC[C@@H](COP(=O)(O)Nc3ccncc3)O2)c(=O)[nH]1` displayed a pKa in [10] of less than 8. In addition, in [4], the half-life at 2000 µM is 32.1 h. In data set [2], the EC50 worked out at 0.2 µM and the EC90 amounted to 1.35 µM. Moreover, the selectivity ratio in data set [3] is more than 250. Further, the inhibition result in data set [6] is “inactive”. In addition, the Activity result in data set [11] is “Non-toxic”.

For the compound `O=c1ccn([C@H]2CC[C@@H](COP(=O)(O)Nc3cccnc3)O2)c(=O)[nH]1`, in data set [4], the half-life at 2000 µM was 27.9 h. In addition, in data set [2], the EC50 was more than 10 µM and the EC90 was more than 10 µM. The selectivity ratio in [3] was less than 3. The inhibition entry in [6] is “inactive”. Also, in [12], the Activity entry is given as “Non-toxic”.

In the case of `Cc1cn([C@H]2C[C@H](N=[N+]=[N-])[C@@H](COP(=O)(O)Nc3ccncc3)O2)c(=O)[nH]c1=O`, the pKa in data set [10] is less than 8. Besides, the half-life at 2000 µM in [4] was more than 120 h. Moreover, the Activity entry in data set [1] is on record as “Non-toxic”. The concentration for a half-maximal effect (EC50) in data set [2] turned out to be 0.0011 µM. The EC90 in data set [2] is 0.006 µM. Besides, the selectivity ratio in [3] was more than 182000. Besides, the inhibition result in data set [5] and in data set [6] was “inactive” throughout. Also, the inhibition result in [7] was “Active”. Further, in [8], the Stability entry was “Stable”.

`Nc1ccncc1` [DALFAMPRIDINE] returned a pKa in data set [10] of 9.13. Moreover, in data set [1], the Activity result is “Non-toxic”. Besides, in data set [2], the EC50 is more than 20 µM and the EC90 was more than 20 µM. In addition, in data set [3], the selectivity ratio is less than 10.

With `COc1ccc(N)cc1`, the pKa in data set [10] worked out at 4.58.

As to `O=c1ccn([C@H]2CC[C@@H](COP(=O)(O)Nc3ccccc3)O2)c(=O)[nH]1`, the inhibition result in data set [6] was “inactive”.

For `Nc1ccc(Cl)cc1` [4-CHLOROANILINE], in data set [10], the pKa was found to be 3.99.

As for `Cc1cn([C@H]2C[C@H](N=[N+]=[N-])[C@@H](CO)O2)c(=O)[nH]c1=O` [ZIDOVUDINE], in [9], the cytotoxic concentration (CC50) at 168 h is more than 200 µM and the CC90 at 168 h is more than 200 µM. Further, in data set [2], the EC50 was less than 0.002 µM and the EC90 stood at 0.005 µM. Besides, the selectivity ratio in data set [3] was more than 100000.

Turning to `CCN(CC)CC.Cc1cn([C@H]2C[C@H](N=[N+]=[N-])[C@@H](COP(=O)(O)Nc3ccccc3)O2)c(=O)[nH]c1=O`, the half-life at 2000 µM in [4] was more than 120 h. Besides, in data set [9], the CC50 at 168 h was more than 200 µM and the CC90 at 168 h is more than 200 µM. Further, in data set [2], the EC50 stood at 0.6 µM and the EC90 was more than 10 µM. Also, the selectivity ratio in data set [3] was more than 300. Also, the inhibition entry in data set [6] was “inactive”.
